Source: PubChem (The Scripps Research Institute Molecular Screening Center)
Shown are actives, neighbours in structure and some others; about 1.9% of the full set was active somewhere.
M4 PAM = potentiates acetylcholine response at human M4 receptor | CHO-K1 hM4/Gqi5, Fluo-8 calcium fluorescence, ACh EC20; 0% = ACh EC20, 100% = maximal ACh | hit rate 0.4% among 360,000 | P08173 | activation, % at 3 µM;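 active = activation above its plate's cutoff, the mean activation of sample wells plus 3 SD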
CHRM5 PAM = positive allosteric modulators of human muscarinic M5 receptor | CHO-K1 hM5, Fluo-8 calcium, ACh EC20 PAM; 0% = ACh EC20, 100% = ACh EC100 | hit rate 0.3% among 360,000 | activation, % at 3 µM;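 active = activation above the run cutoff, the mean activation of all test compounds plus 3 SD, cut at about 18% in these data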
Target sequence (P08912 whole entry, looked up): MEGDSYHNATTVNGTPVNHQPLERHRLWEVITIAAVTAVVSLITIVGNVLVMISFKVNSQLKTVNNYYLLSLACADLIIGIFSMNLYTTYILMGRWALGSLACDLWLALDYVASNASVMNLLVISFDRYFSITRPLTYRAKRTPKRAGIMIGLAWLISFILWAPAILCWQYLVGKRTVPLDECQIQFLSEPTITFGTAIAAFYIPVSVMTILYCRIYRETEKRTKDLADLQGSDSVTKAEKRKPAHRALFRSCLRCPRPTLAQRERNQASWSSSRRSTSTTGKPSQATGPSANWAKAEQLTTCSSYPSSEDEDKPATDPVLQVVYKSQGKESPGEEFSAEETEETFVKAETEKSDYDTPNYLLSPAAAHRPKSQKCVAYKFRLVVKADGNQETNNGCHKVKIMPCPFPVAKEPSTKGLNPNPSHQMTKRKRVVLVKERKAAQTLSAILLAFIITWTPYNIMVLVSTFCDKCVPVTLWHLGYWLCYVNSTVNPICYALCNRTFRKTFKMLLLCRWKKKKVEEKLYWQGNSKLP
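System – CHO-K1 hM5 cells · Compound – 3 µM, single dose · Incubation – compound preincubation 140 s before EC20 acetylcholine addition · Technique – Fluo-8 calcium fluorescence · Measure – Max/basal fluorescence ratio as % of EC20–EC100 ACh window · Benchmarks – low control EC20 acetylcholine (0%), high control EC100 acetylcholine (100%) · Replication – singlicate, one well per test compound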
M5 antag = antagonists of human muscarinic M5 receptor (CHRM5). hit rate 0.59% among 360,000. AID 624040. inhibition, % at 3 µM. CHO-hM5 cells, Fluo-8 calcium fluorescence, ACh EC80. P08912;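 active = inhibition above a per-plate cutoff, the mean of that plate's test compounds plus 3 SD, cut at about 27% in these data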;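 note: 0% = acetylcholine EC80 with DMSO and 100% = DMSO without agonist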
CHRM5 agonist = agonists of human muscarinic M5 receptor (CHRM5). P08912. CHO-K1 hM5 cells, Fluo-8 calcium fluorescence; 0% DMSO wells, 100% maximal acetylcholine response. activation, % at 3 µM. hit rate 0.19% among 360,000;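 active = activation above the run's mean over test compounds plus 3 SD, cut at about 23% in these data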;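 note: signal is peak over basal fluorescence ratio across the kinetic read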
M4 antag = CHRM4 antagonism in calcium assay. P08173. CHO-hM4 cells, ACh EC80, Fluo-8 calcium fluorescence. inhibition, % at 3 µM. hit rate 0.73% among 360,000;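 active = inhibition above its plate's cutoff, the mean inhibition of sample wells plus 3 SD, cut at about 27% in these data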;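 note: 0% = acetylcholine EC80 with DMSO and 100% = DMSO without agonist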
M4 ag = CHRM4 agonism in calcium assay. activation, % at 3 µM. AID 624127. CHO-K1 hM4/Gqi5, Fluo-8 calcium fluorescence; vehicle 0%, full acetylcholine response 100%. P08173. hit rate 0.14% among 360,000;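 active = activation above the run mean over all test wells plus 3 SD, cut at about 32% in these data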;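 note: peak over basal fluorescence ratio per well then scaled between controls; 0% = DMSO wells and 100% = acetylcholine at EC100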
* = called active by the depositor.

SMILES | M4 PAM | CHRM5 PAM | M5 antag | CHRM5 agonist | M4 antag | M4 ag
O=C(COC(=O)/C=C/c1ccccc1)Nc1ccc2c(c1)OCCO2 | 27* | -3 | 7 | -1 | -19 | 0
COc1ccc(CNC(=O)C(c2ccco2)N(C(=O)c2ccccn2)c2ccccc2)cc1 (stereo not drawn) | -7 | -2 | 1 | 5 | -2 | 10
Cc1ccc(S(=O)(=O)N2CCN(C(=O)CN3C(=O)CNC3=O)CC2)cc1 | 0 | 3 | -1 | 1 | -1 | 0
Fc1ccc(Nc2nnc(C(F)(F)F)s2)cc1Cl | -8 | -22 | 32* | -3 | 12 | 11
COC(=O)c1ccc(NC(=S)NCCc2cccc(C)c2)cc1 | -19 | -19 | 28* | 3 | 24 | 14
CCCC(CCC)C(=O)OC1C[C@H]2CC[C@@H](C1)[N+]2(C)C (stereo partly drawn) | -18 | -18 | 98* | -1 | 99* | 0
Cc1onc(-c2ccccc2)c1C(=O)Nc1nnc(N(C)Cc2ccccc2)s1 | 18* | 2 | 0 | 3 | -11 | 5
Cc1c(C(=O)NCc2ccc3c(c2)OCO3)oc2ccc(Br)cc12 | 3 | -6 | 12 | -3 | 2 | -1
CCc1ccc(C2C(C(=O)O)c3ccccc3C(=O)N2C)cc1 (stereo not drawn) | 5 | 5 | -6 | 1 | 11 | 0
Cn1nccc1C(=O)Nc1cccc(S(=O)(=O)N2CCOCC2)c1 | 22* | 2 | -2 | -1 | 8 | 1
O=C1NCCN1CCNc1nc(NCc2ccccc2)nc2ccsc12 | -15 | -19 | 22 | 20 | 52* | 46*
O=C(CN1CCc2ccccc2C1)Nc1ccc(OC(F)(F)F)cc1 | -16 | -20 | 18 | -7 | 82* | -1
CC(C)(C)OC(=O)CC[C@@H](C(=O)NCCCCCCCCCCC(=O)N1CCN(C(=O)OC(C)(C)C)CC1)n1cc(CCCCCNC(=O)OC(C)(C)C)nn1 | 14 | 8 | -13 | 6 | -11 | 4
COC1=C(OC)C(=O)C(CCCCCCCCCCO)=C(C)C1=O | -17 | -19 | 40* | 4 | 98* | 10
CC1CCN(S(=O)(=O)c2cccc(C(=O)Oc3ccc([N+](=O)[O-])cc3)c2)CC1 | 30* | 5 | 3 | 4 | -11 | 2
CC(C)OC(=O)n1c(=S)oc2ccccc21 | 7 | -3 | 3 | 0 | 2 | 0
Cc1c(N=C/C=C/c2ccccc2)c(=O)n(-c2ccccc2)n1C | -17 | -23 | 27 | -7 | 53* | 0
CCN(CCCNC(=O)CC(C(=O)N1CCc2ccccc21)n1ccnc1)c1cccc(C)c1 (stereo not drawn) | 3 | 0 | -1 | -1 | 0 | -2
COc1ccc(/C=C2\CCc3c2nc2ccccc2c3C(=O)O)cc1OC | 6 | -9 | 0 | 5 | -18 | 4
C/C(CC(=O)Nc1ccccc1Br)=N\NC(=O)C(=O)N1CCCC1 | 5 | 61* | 2 | -6 | 1 | 0
COc1cc(NC(=O)c2ccc(F)cc2)c(OC)cc1Cl | -2 | 10 | -4 | -14 | -5 | -1
Cc1csc(SCC(=O)N(C)CC(=O)Nc2ccc(F)cc2)n1 | -4 | 3 | 7 | 1 | 4 | 0
CCOc1ccc(OCCC(=O)Nc2cccc(S(=O)(=O)N3CCCC3)c2)cc1 | 2 | -1 | -1 | 2 | -3 | 5
Cc1cccc(N2C(=O)c3cccc4c(N)ccc(c34)C2=O)c1 | -18 | -31 | 51* | 380* | 29* | 104*
C(=N\n1cnnc1)/c1ccc(OCc2ccccc2)cc1 | 3 | -3 | -6 | -1 | -7 | 1
SMILES | M4 PAM | CHRM5 PAM | M5 antag | CHRM5 agonist | M4 antag | M4 ag
CC(=O)Oc1ccccc1/C=C/c1ccc2ccccc2[n+]1C | -14 | -17 | 32* | -9 | 14 | 0
CCCCCCCCNS(=O)(=O)CCNCc1ccco1 | 3 | -4 | -1 | 0 | -7 | 0
OC(CCN1CCCCC1)(c1ccccc1)C1C[C@@H]2C=C[C@H]1C2 (stereo partly drawn) | -17 | -18 | 98* | -1 | 99* | 1
CCc1ccc(N=C2NC(=O)/C(=C/c3cc(OC)c(O)c(OC)c3)S2)cc1 | -8 | -12 | 13 | 24* | 18 | 18
Cc1ccc(Cc2ccccc2C(=O)O)cc1 | -1 | 4 | 18 | 1 | -4 | 0
CN(C(=O)CO/N=C/c1ccc(OC(F)F)cc1)C1CCS(=O)(=O)C1 (stereo not drawn) | 1 | 19* | -6 | 4 | -2 | 1
COc1cccc(N2CCN(CC(=O)Nc3ccc(-n4cnnn4)cc3)CC2)c1 | 6 | 1 | 2 | 2 | 0 | 1
CNCC/C=C1/c2ccccc2CSc2ccccc21 | -20 | -30 | 81* | -12 | 43* | 7
O=C(NCc1ccccc1)/C(=C\c1cccc([N+](=O)[O-])c1)NC(=O)c1ccco1 | 1 | -1 | -4 | 0 | -13 | 0
Cn1c(SCC(=O)NC2CCCc3ccccc32)nnc1C1CC1 (stereo not drawn) | 6 | 7 | 1 | -1 | 4 | 1
Nc1nc(-c2ccc3c(c2)OCCO3)cs1 | 2 | 3 | -2 | 0 | -1 | 1
Cc1[nH]c2ccccc2c1/C=N/NC(=O)c1cc(-c2ccncc2)nc2ccccc12 | -6 | 31* | 24 | 1 | 1 | 13
CC(C)OC(=O)N(C)C[C@@H]1OCc2cnnn2CCCC(=O)N([C@H](C)CO)C[C@H]1C | -4 | 4 | -18 | 2 | -5 | 1
CC(C(=O)Nc1ccc2c(c1)OCCO2)c1ccc([N+](=O)[O-])cc1 (stereo not drawn) | -10 | -11 | 1 | 32* | 3 | 17
Nc1ncnc2c1ncn2C1CCCC1 | 2 | 0 | -4 | 0 | -4 | 0
CC1CC(C)CN(C(=O)CN2C(=O)NC3(CCCCCCC3)C2=O)C1 (stereo not drawn) | 2 | 6 | -4 | 6 | -5 | 1
Cc1cccc(-n2cnc3sc(C)c(C)c3c2=O)c1 | 0 | -11 | 35* | -8 | 0 | 0
NC(=O)N1N=C2/C(=C/c3ccccc3)CCCC2C1c1ccccc1 (stereo not drawn) | 14 | -5 | 8 | 0 | 3 | 5
COc1cccc(NC(=O)CSCC(=O)O)c1 | 33* | -3 | 3 | 1 | 5 | 0
